According to ChEMBL document CHEMBL2384936, “Synthesis and evaluation of antimicrobial activity of hydrazones derived from 3-oxido-1H-imidazole-4-carbohydrazides” (Eur J Med Chem, 2013):
The source made the active and inactive calls.

Key:
Pseudomonas aeruginosa = experiment: Antibacterial activity against Pseudomonas aeruginosa NCTC 6249 assessed as growth inhibition at 1 to 600 ug/mL after 18 hrs by broth microdilution method; assay type: functional, organism-based
Enterococcus faecalis = experiment: Antibacterial activity against Enterococcus faecalis ATCC 29212 assessed as growth inhibition at 1 to 600 ug/mL after 18 hrs by broth microdilution method; assay type: functional, organism-based
[1] = test system: Staphylococcus epidermidis; experiment: Antibacterial activity against Staphylococcus epidermidis ATCC 12228 assessed as growth inhibition at 1 to 600 ug/mL after 18 hrs by broth microdilution method; assay type: functional, organism-based
Staphylococcus aureus [2] = experiment: Antibacterial activity against Staphylococcus aureus ATCC 6538 assessed as growth inhibition at 1 to 600 ug/mL after 18 hrs by broth microdilution method; assay type: functional, organism-based
Summary of the method: (§1)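 Frozen stocks (-80 °C, tryptic soy broth with 15% glycerol); S. aureus subcultured on blood agar and identified by catalase, coagulase and clumping factor. Inoculum at 0.5 McFarland. DMSO-dissolved compounds 1–600 µg/mL in Mueller–Hinton broth, 37 °C 18 h, OD600 read with and without compound. MIC = lowest concentration preventing growth; triplicates, per CLSI.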

Proteus vulgaris = experiment: Antibacterial activity against Proteus vulgaris ATCC 49990 assessed as growth inhibition at 1 to 600 ug/mL after 18 hrs by broth microdilution method; assay type: functional, organism-based
Proteus mirabilis = experiment: Antibacterial activity against Proteus mirabilis ATCC 29906 assessed as growth inhibition at 1 to 600 ug/mL after 18 hrs by broth microdilution method; assay type: functional
Escherichia coli = experiment: Antibacterial activity against Escherichia coli NCTC 8192 assessed as growth inhibition at 1 to 600 ug/mL after 18 hrs by broth microdilution method; assay type: functional, organism-based
Candida albicans = experiment: Antifungal activity against Candida albicans ATCC 10231 assessed as growth inhibition at 1 to 600 ug/mL after 18 hrs by broth microdilution method; assay type: functional, organism-based
Staphylococcus aureus [3] = experiment: Antibacterial activity against Staphylococcus aureus ATCC 29213 assessed as growth inhibition at 1 to 600 ug/mL after 18 hrs by broth microdilution method; assay type: functional, organism-based; summary of the method: as §1

Measured: Activity

Cc1c(C(=O)N/N=C/c2ccccc2O)[n+]([O-])cn1Cc1ccccc1
inactive: all assays above

Cc1c(C(=O)N/N=C/c2ccccc2)[n+]([O-])cn1Cc1ccccc1
inactive: all assays above

Cc1c(C(=O)N/N=C/c2ccc(N(C)C)cc2)[n+]([O-])cn1Cc1ccccc1
inactive: all assays above
